EC50 and IC50 data for 14 molecules are collected here from ChEMBL document CHEMBL1126297, “Synthesis and evaluation of analogues of (Z)-1-(4-methoxyphenyl)-2-(3,4,5-trimethoxyphenyl)ethene as potential cytotoxic and antimitotic agents” (J Med Chem, 1992).

Each structure is given as a SMILES string.

One may read the IC50 as the point on the concentration scale where inhibition reaches its midpoint. Lower therefore signals greater potency.

In the first assay the test system is MLM. Kind of assay: Cytotoxicity against human MLM melanoma cell line. Format: functional. Particulars: read-out: ED50 (the source's name). In short, it runs like this: (§1)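 MTT colorimetric assay run in the Purdue Cell Culture Laboratory. Poorly water-soluble compounds were serially diluted in DMSO and added as 0.5 μL aliquots per well. Cells were incubated with compound for 6 days before MTT was added. […] The reported ED50 is the mean of two determinations.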
On to `COc1cc(CCc2ccc(OCCN(C)C)cc2)cc(OC)c1OC`, for which the EC50 was > 25 µM.

On to `COc1ccc2c(c1)CN1CCc3c(cc(OC)c(OC)c3OC)C1C2` (centres undefined), for which the EC50 is > 25 µM.

As to `COc1cc(/C=C\c2ccc(SC)cc2)cc(OC)c1OC`, the EC50 came out at 0.0033 µM.

`COc1cc2ccc3cccc(OC)c3c2c(OC)c1OC`: the EC50 turned out to be 21.4 µM.

For the molecule `COc1cccc(/C=C(/C(=O)O)c2cc(OC)c(OC)c(OC)c2)c1`, the EC50 was > 25 µM.

As for `COc1ccc2cc3n(c(=O)c2c1)CCc1c-3cc(OC)c(OC)c1OC`, the EC50 is > 25 µM.

In the case of `COc1cc(/C=C\c2ccc(C)cc2)cc(OC)c1OC`, the EC50 turned out to be 0.0066 µM.

On to `COc1ccc(/C=C/c2cc(OC)c(O[Si](C)(C)C(C)(C)C)c(OC)c2)cc1`, for which the EC50 was > 25 µM.

As to `COc1ccc(C2Cc3cc(OC)c(OC)c(OC)c3C2)cc1` (centres undefined), the EC50 is > 25 µM.

As to `COc1ccc(C(Cc2cc(OC)c(OC)c(OC)c2)C(=O)O)cc1` (centres undefined), the EC50 is > 25 µM.

On to `COc1ccc(/C=C/c2cc(OC)cc(OC)c2)cc1` [TRISMETHOXYRESVERATROL], for which the EC50 is > 25 µM.

With `COc1ccc(C(=O)c2nccc3c(OC)c(OC)c(OC)cc23)cc1`, the EC50 was > 25 µM.

On to `CCc1ccc(/C=C\c2cc(OC)c(OC)c(OC)c2)cc1`, for which the EC50 was found to be 0.0075 µM.

Regarding `COc1cc(/C=C/c2ccc(C(C)C)cc2)cc(OC)c1OC`, the EC50 was > 25 µM.

The subject of the next assay is SK-MEL-5. Kind of assay: Compound was evaluated for cytotoxicity against human SKMEL-5 melanoma cell line. Format: functional. Particulars: read-out: ED50 (the source's name). An outline of the steps: as §1
Take `COc1cc(CCc2ccc(OCCN(C)C)cc2)cc(OC)c1OC`: the EC50 came to 11.4 µM.

On to `COc1ccc2c(c1)CN1CCc3c(cc(OC)c(OC)c3OC)C1C2` (centres undefined), for which the EC50 is > 25 µM.

With `COc1cc(/C=C\c2ccc(SC)cc2)cc(OC)c1OC`, the EC50 is 4e-06 µM.

As to `COc1cc2ccc3cccc(OC)c3c2c(OC)c1OC`, the EC50 was 1.3 µM.

Consider `COc1cccc(/C=C(/C(=O)O)c2cc(OC)c(OC)c(OC)c2)c1`, for which the EC50 was 0.05 µM.

In the case of `COc1ccc2cc3n(c(=O)c2c1)CCc1c-3cc(OC)c(OC)c1OC`, the EC50 is > 25 µM.

As for `COc1cc(/C=C\c2ccc(C)cc2)cc(OC)c1OC`, the EC50 was 0.00083 µM.

As for `COc1ccc(/C=C/c2cc(OC)c(O[Si](C)(C)C(C)(C)C)c(OC)c2)cc1`, the EC50 is > 25 µM.

For the molecule `COc1ccc(C2Cc3cc(OC)c(OC)c(OC)c3C2)cc1` (centres undefined), the EC50 was 19.5 µM.

As for `COc1ccc(C(Cc2cc(OC)c(OC)c(OC)c2)C(=O)O)cc1` (centres undefined), the EC50 amounted to 7.4 µM.

`COc1ccc(/C=C/c2cc(OC)cc(OC)c2)cc1` [TRISMETHOXYRESVERATROL]: the EC50 is 0.88 µM.

In the case of `COc1ccc(C(=O)c2nccc3c(OC)c(OC)c(OC)cc23)cc1`, the EC50 was > 25 µM.

For the molecule `CCc1ccc(/C=C\c2cc(OC)c(OC)c(OC)c2)cc1`, the EC50 amounted to 0.00086 µM.

Regarding `COc1cc(/C=C/c2ccc(C(C)C)cc2)cc(OC)c1OC`, the EC50 worked out at 11.1 µM.

For another assay, the system named is HT-29. The experiment in a line: Cytotoxicity against human HT-29 colon cell line. Format: functional. Conditions: read-out: ED50 (the source's name). In short, it runs like this: as §1
Consider `COc1cc(CCc2ccc(OCCN(C)C)cc2)cc(OC)c1OC`, for which the EC50 came to 9.8 µM.

Consider `COc1ccc2c(c1)CN1CCc3c(cc(OC)c(OC)c3OC)C1C2` (centres undefined), for which the EC50 is > 25 µM.

For the molecule `COc1cc(/C=C\c2ccc(SC)cc2)cc(OC)c1OC`, the EC50 stood at 1.8e-06 µM.

As for `COc1cc2ccc3cccc(OC)c3c2c(OC)c1OC`, the EC50 was 1.9 µM.

Regarding `COc1cccc(/C=C(/C(=O)O)c2cc(OC)c(OC)c(OC)c2)c1`, the EC50 amounted to 0.12 µM.

In the case of `COc1ccc2cc3n(c(=O)c2c1)CCc1c-3cc(OC)c(OC)c1OC`, the EC50 was > 25 µM.

As for `COc1cc(/C=C\c2ccc(C)cc2)cc(OC)c1OC`, the EC50 amounted to 0.0023 µM.

Take `COc1ccc(/C=C/c2cc(OC)c(O[Si](C)(C)C(C)(C)C)c(OC)c2)cc1`: the EC50 was > 25 µM.

Consider `COc1ccc(C2Cc3cc(OC)c(OC)c(OC)c3C2)cc1` (centres undefined), for which the EC50 was 12.8 µM.

For the molecule `COc1ccc(C(Cc2cc(OC)c(OC)c(OC)c2)C(=O)O)cc1` (centres undefined), the EC50 was determined as 9.4 µM.

Take `COc1ccc(/C=C/c2cc(OC)cc(OC)c2)cc1` [TRISMETHOXYRESVERATROL]: the EC50 turned out to be 6.9 µM.

As for `COc1ccc(C(=O)c2nccc3c(OC)c(OC)c(OC)cc23)cc1`, the EC50 was > 25 µM.

As to `CCc1ccc(/C=C\c2cc(OC)c(OC)c(OC)c2)cc1`, the EC50 worked out at 0.0027 µM.

With `COc1cc(/C=C/c2ccc(C(C)C)cc2)cc(OC)c1OC`, the EC50 was 6.8 µM.

The species entered for the next assay is Bos taurus. Kind of assay: Inhibition of tubulin polymerization. Format: functional.
Details: not given
In short, it runs like this:
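Bovine brain tubulin, purified to electrophoretic homogeneity, was preincubated at 37 °C with a range of compound concentrations and then chilled on ice. GTP was added and polymerization followed at 37 °C by turbidity at 350 nm. Extent was read at 20 min against two controls per experiment, and IC50 was determined graphically. Actives were run in ≥3 independent assays, inactives (IC50 > 40 μM) in ≥2.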
For `COc1cc(CCc2ccc(OCCN(C)C)cc2)cc(OC)c1OC`, the IC50 is > 40 µM.

As to `COc1ccc2c(c1)CN1CCc3c(cc(OC)c(OC)c3OC)C1C2` (centres undefined), the IC50 was > 40 µM.

`COc1cc(/C=C\c2ccc(SC)cc2)cc(OC)c1OC` had an IC50 of 6.2 µM.

For `COc1cc2ccc3cccc(OC)c3c2c(OC)c1OC`, the IC50 was > 40 µM.

On to `COc1cccc(/C=C(/C(=O)O)c2cc(OC)c(OC)c(OC)c2)c1`, for which the IC50 is > 40 µM.

With `COc1ccc2cc3n(c(=O)c2c1)CCc1c-3cc(OC)c(OC)c1OC`, the IC50 was > 40 µM.

With `COc1cc(/C=C\c2ccc(C)cc2)cc(OC)c1OC`, the IC50 was found to be 2 µM.

For `COc1ccc(/C=C/c2cc(OC)c(O[Si](C)(C)C(C)(C)C)c(OC)c2)cc1`, the IC50 is > 40 µM.

With `COc1ccc(C2Cc3cc(OC)c(OC)c(OC)c3C2)cc1` (centres undefined), the IC50 was > 40 µM.

On to `COc1ccc(C(Cc2cc(OC)c(OC)c(OC)c2)C(=O)O)cc1` (centres undefined), for which the IC50 was > 40 µM.

Regarding `COc1ccc(/C=C/c2cc(OC)cc(OC)c2)cc1` [TRISMETHOXYRESVERATROL], the IC50 is > 40 µM.

`COc1ccc(C(=O)c2nccc3c(OC)c(OC)c(OC)cc23)cc1`: the IC50 was > 40 µM.

Molecule `CCc1ccc(/C=C\c2cc(OC)c(OC)c(OC)c2)cc1` displayed an IC50 of 3.4 µM.

On to `COc1cc(/C=C/c2ccc(C(C)C)cc2)cc(OC)c1OC`, for which the IC50 was > 40 µM.

The subject of a further assay is MCF7. The experiment in a line: Cytotoxicity against human MCF-7 breast cancer cell line. Format: functional. Particulars: read-out: ED50 (the source's name). In short, it runs like this:
as §1
`COc1cc(CCc2ccc(OCCN(C)C)cc2)cc(OC)c1OC`: the EC50 was 10.3 µM.

Regarding `COc1ccc2c(c1)CN1CCc3c(cc(OC)c(OC)c3OC)C1C2` (centres undefined), the EC50 was > 25 µM.

For the molecule `COc1cc(/C=C\c2ccc(SC)cc2)cc(OC)c1OC`, the EC50 is 0.0054 µM.

`COc1cc2ccc3cccc(OC)c3c2c(OC)c1OC`: the EC50 worked out at 1.8 µM.

Consider `COc1cccc(/C=C(/C(=O)O)c2cc(OC)c(OC)c(OC)c2)c1`, for which the EC50 was > 25 µM.

On to `COc1ccc2cc3n(c(=O)c2c1)CCc1c-3cc(OC)c(OC)c1OC`, for which the EC50 is > 25 µM.

As to `COc1cc(/C=C\c2ccc(C)cc2)cc(OC)c1OC`, the EC50 worked out at 0.024 µM.

`COc1ccc(/C=C/c2cc(OC)c(O[Si](C)(C)C(C)(C)C)c(OC)c2)cc1`: the EC50 is > 25 µM.

Consider `COc1ccc(C2Cc3cc(OC)c(OC)c(OC)c3C2)cc1` (centres undefined), for which the EC50 is > 25 µM.

`COc1ccc(C(Cc2cc(OC)c(OC)c(OC)c2)C(=O)O)cc1` (centres undefined): the EC50 was > 25 µM.

In the case of `COc1ccc(/C=C/c2cc(OC)cc(OC)c2)cc1` [TRISMETHOXYRESVERATROL], the EC50 came out at 9.7 µM.

Consider `COc1ccc(C(=O)c2nccc3c(OC)c(OC)c(OC)cc23)cc1`, for which the EC50 is > 25 µM.

Consider `CCc1ccc(/C=C\c2cc(OC)c(OC)c(OC)c2)cc1`, for which the EC50 turned out to be 0.072 µM.

For the molecule `COc1cc(/C=C/c2ccc(C(C)C)cc2)cc(OC)c1OC`, the EC50 worked out at 18.4 µM.

A further assay relates to A549. Kind of assay: Compound was evaluated for cytotoxicity against human A-549 non-small cell lung cancer cell line. Format: functional. Particulars: read-out: ED50 (the source's name). In short, it runs like this:
as §1
Regarding `COc1cc(CCc2ccc(OCCN(C)C)cc2)cc(OC)c1OC`, the EC50 was > 25 µM.

`COc1ccc2c(c1)CN1CCc3c(cc(OC)c(OC)c3OC)C1C2` (centres undefined): the EC50 was > 25 µM.

As to `COc1cc(/C=C\c2ccc(SC)cc2)cc(OC)c1OC`, the EC50 was 0.00019 µM.

Turning to `COc1cc2ccc3cccc(OC)c3c2c(OC)c1OC`, the EC50 came to 5.7 µM.

On to `COc1cccc(/C=C(/C(=O)O)c2cc(OC)c(OC)c(OC)c2)c1`, for which the EC50 was 0.025 µM.

Turning to `COc1ccc2cc3n(c(=O)c2c1)CCc1c-3cc(OC)c(OC)c1OC`, the EC50 is > 25 µM.

For `COc1cc(/C=C\c2ccc(C)cc2)cc(OC)c1OC`, the EC50 came to 0.00094 µM.

On to `COc1ccc(/C=C/c2cc(OC)c(O[Si](C)(C)C(C)(C)C)c(OC)c2)cc1`, for which the EC50 is > 25 µM.

With `COc1ccc(C2Cc3cc(OC)c(OC)c(OC)c3C2)cc1` (centres undefined), the EC50 was > 25 µM.

As to `COc1ccc(C(Cc2cc(OC)c(OC)c(OC)c2)C(=O)O)cc1` (centres undefined), the EC50 is 14.3 µM.

`COc1ccc(/C=C/c2cc(OC)cc(OC)c2)cc1` [TRISMETHOXYRESVERATROL]: the EC50 is 7.5 µM.

Take `COc1ccc(C(=O)c2nccc3c(OC)c(OC)c(OC)cc23)cc1`: the EC50 was > 25 µM.

In the case of `CCc1ccc(/C=C\c2cc(OC)c(OC)c(OC)c2)cc1`, the EC50 came to 0.012 µM.

Consider `COc1cc(/C=C/c2ccc(C(C)C)cc2)cc(OC)c1OC`, for which the EC50 is 9.8 µM.
